Experimental data taken from ChEMBL document CHEMBL1154688, “Selective Kv1.5 blockers: development of (R)-1-(methylsulfonylamino)-3-[2-(4-methoxyphenyl)ethyl]-4-(4-methoxyphenyl)-2-imidazolidinone (KVI-020/WYE-160020) as a potential treatment for atrial arrhythmia” (J Med Chem, 2009).
Converted amounts (≈) assume the structure as drawn. Blank lines part the entries; values can stand above or below the compound they belong to.

Experiments:
CYP3A4 = CYP3A4 (Homo sapiens, UniProt P08684); experiment: Inhibition of CYP3A4 at 3 uM by fluorescent method; type: ADME
Sequence of CYP3A4 (P08684 whole entry): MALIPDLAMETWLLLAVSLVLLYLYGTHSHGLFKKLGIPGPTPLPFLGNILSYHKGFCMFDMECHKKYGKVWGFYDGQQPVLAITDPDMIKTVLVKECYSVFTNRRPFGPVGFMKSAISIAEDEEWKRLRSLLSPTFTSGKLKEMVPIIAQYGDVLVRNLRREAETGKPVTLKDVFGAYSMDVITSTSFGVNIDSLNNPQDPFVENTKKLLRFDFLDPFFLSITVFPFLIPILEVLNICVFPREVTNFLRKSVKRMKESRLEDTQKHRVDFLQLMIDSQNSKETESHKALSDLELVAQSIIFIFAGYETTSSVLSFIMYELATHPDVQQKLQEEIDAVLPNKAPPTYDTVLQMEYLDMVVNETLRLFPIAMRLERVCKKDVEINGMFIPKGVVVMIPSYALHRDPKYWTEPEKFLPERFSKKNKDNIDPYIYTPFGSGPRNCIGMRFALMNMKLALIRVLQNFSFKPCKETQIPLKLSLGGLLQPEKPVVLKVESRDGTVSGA
Procedure, shortened: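 CYP3A4 inhibition measured by a fluorescent method.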

[1] = target: Voltage-gated inwardly rectifying potassium channel KCNH2 (Homo sapiens, UniProt Q12809); experiment: Inhibition of human ERG by patch-clamp technique
Sequence of Voltage-gated inwardly rectifying potassium channel KCNH2 (Q12809 whole entry): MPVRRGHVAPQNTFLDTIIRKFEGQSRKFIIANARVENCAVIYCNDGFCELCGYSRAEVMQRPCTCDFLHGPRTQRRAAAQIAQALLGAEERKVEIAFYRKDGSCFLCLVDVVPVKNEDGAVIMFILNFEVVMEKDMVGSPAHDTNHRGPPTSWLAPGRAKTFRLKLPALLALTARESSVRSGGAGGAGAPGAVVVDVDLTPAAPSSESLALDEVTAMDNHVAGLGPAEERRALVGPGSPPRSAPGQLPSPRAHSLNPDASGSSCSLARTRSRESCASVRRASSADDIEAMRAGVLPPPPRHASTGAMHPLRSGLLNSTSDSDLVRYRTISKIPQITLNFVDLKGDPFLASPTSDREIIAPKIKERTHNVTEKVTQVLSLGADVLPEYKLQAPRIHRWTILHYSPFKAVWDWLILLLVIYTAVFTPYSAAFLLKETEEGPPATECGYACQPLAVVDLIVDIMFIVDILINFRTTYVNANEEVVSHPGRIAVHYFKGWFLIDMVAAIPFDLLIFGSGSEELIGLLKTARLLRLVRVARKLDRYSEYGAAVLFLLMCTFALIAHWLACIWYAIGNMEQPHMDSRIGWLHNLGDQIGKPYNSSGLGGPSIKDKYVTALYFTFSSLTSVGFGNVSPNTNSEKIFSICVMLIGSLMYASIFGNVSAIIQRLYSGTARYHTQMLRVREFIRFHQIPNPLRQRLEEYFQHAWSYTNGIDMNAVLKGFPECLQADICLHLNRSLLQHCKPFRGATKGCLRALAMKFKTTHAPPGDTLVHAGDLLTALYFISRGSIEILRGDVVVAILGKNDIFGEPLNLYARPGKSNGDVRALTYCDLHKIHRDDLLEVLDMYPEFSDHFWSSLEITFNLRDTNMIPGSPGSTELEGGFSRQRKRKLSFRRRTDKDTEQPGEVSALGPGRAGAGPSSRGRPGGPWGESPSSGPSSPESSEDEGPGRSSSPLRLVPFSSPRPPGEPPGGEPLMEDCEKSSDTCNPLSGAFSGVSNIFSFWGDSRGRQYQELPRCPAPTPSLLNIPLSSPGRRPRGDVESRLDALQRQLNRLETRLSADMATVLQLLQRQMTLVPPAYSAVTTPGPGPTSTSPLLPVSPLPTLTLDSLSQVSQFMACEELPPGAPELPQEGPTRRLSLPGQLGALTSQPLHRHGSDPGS

[2] = Metabolic stability in human liver microsomes assessed as half life; type: ADME, Microsome
Procedure, shortened: (§1)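 Test compound at 1 μM incubated with 1 mg/mL male beagle dog or male human liver microsomal protein. Half-life was determined from compound loss.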

[3] = target: Potassium voltage-gated channel subfamily A member 5 (Homo sapiens, UniProt P22460); experiment: Inhibition of human Kv1.5 expressed in CHO cells by patch-clamp technique; type: cell-based
Sequence of Potassium voltage-gated channel subfamily A member 5 (P22460 whole entry): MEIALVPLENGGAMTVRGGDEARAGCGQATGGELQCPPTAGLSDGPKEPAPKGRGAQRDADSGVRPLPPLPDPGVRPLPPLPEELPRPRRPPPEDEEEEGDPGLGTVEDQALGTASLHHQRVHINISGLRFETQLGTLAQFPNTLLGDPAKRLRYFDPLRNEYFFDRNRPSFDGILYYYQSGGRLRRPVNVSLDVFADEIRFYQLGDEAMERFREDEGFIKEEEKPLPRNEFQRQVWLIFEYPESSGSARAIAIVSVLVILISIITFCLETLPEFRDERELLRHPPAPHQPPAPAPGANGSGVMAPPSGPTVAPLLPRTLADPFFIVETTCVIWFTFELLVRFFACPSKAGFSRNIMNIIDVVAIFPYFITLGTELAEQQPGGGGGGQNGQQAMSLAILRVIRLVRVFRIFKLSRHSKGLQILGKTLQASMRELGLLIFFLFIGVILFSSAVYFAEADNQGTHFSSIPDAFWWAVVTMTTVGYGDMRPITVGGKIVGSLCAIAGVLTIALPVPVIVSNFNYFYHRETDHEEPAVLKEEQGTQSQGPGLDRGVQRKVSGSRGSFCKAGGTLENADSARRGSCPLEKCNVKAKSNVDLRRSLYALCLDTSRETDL
Procedure, shortened: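 Human Kv1.5 stably expressed in CHO cells. IC50 was determined by automated patch clamp on the IonWorks platform.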

[4] = Aqueous solubility at pH 7.4 by direct UV method; type: physicochemical; conditions: aqueous medium
Procedure, shortened: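 Solubility measured in pH 7.4 buffer with direct UV read-out.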

Cytochrome P450 2D6 = Cytochrome P450 2D6 (Homo sapiens, UniProt P10635); experiment: Inhibition of CYP2D6 in human liver microsomes; type: ADME, Microsome
Sequence of Cytochrome P450 2D6 (P10635 whole entry): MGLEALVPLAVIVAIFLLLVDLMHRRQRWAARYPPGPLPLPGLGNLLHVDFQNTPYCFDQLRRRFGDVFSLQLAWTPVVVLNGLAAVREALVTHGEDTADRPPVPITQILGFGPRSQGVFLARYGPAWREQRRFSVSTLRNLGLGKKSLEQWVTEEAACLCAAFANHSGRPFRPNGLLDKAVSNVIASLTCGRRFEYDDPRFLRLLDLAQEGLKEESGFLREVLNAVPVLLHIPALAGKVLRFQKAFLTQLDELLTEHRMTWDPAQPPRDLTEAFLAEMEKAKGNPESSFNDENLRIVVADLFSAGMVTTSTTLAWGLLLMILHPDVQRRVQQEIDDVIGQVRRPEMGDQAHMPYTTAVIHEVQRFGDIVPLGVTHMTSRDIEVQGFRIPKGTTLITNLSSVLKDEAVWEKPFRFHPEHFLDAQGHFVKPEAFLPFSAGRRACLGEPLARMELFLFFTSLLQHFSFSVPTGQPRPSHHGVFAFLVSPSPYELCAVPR
Procedure, shortened: (§2)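 Reversible inhibition assayed in human liver microsomes at 0.2 mg/mL protein with probe substrates. CYP3A4 used 2.5 μM midazolam and, separately, 50 μM testosterone. CYP2D6 used 10 μM bufuralol. CYP2C9 used 10 μM diclofenac. IC50 was determined.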

Cytochrome P450 2C9 = Cytochrome P450 2C9 (Homo sapiens, UniProt P11712); experiment: Inhibition of CYP2C9 in human liver microsomes; type: ADME, Microsome; procedure, shortened: as §2
Sequence of Cytochrome P450 2C9 (P11712 whole entry): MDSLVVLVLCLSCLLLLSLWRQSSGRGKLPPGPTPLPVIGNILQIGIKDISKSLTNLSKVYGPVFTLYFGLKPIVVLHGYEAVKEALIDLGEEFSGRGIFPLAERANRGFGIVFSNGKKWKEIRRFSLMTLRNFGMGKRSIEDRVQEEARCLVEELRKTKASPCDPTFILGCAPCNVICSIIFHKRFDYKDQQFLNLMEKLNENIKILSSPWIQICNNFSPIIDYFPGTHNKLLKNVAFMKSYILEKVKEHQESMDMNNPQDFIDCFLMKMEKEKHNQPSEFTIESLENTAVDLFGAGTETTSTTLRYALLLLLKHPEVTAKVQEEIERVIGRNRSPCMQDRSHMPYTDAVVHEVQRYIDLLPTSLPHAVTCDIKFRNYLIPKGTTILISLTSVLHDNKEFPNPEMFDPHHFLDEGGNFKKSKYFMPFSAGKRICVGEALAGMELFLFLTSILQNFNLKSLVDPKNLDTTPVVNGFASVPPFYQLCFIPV

[5] = target: Potassium voltage-gated channel subfamily A member 1 (Homo sapiens, UniProt Q09470); experiment: Inhibition of Kv1.1 expressed in CHO cells by patch-clamp technique; type: cell-based
Sequence of Potassium voltage-gated channel subfamily A member 1 (Q09470 whole entry): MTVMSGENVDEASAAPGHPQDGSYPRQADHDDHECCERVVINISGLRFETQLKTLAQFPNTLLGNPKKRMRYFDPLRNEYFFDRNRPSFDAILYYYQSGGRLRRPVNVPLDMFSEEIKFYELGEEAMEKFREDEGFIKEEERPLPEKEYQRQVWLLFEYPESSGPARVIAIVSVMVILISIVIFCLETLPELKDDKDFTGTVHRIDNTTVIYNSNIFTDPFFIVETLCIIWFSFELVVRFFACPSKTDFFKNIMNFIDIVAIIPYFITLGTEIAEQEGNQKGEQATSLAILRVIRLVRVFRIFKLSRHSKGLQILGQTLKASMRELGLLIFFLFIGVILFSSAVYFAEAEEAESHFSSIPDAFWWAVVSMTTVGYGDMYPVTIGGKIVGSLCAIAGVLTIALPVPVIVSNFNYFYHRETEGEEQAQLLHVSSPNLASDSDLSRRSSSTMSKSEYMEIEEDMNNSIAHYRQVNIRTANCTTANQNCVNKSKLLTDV
Procedure, shortened: (§3)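 Electrophysiology IC50 measured in stably transfected cell lines: CHO for Nav1.5, Kv1.1, Kv1.3 and Kv4.3, and HEK for Cav1.3 and Cav1.2.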

[6] = Plasma clearance in Beagle dog at 3 mg/kg, iv; type: ADME, organism-based, Canis lupus familiaris; set-up: dose 3 mg/kg, route intravenous
Procedure, shortened: (§4)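 Male beagles; single 30 min intravenous infusion at 3 mg/kg. Plasma clearance, steady-state volume of distribution, elimination half-life and AUC were derived from the plasma concentration–time profile.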

[7] = AUC in Beagle dog at 3 mg/kg, po; type: ADME, organism-based, Canis lupus familiaris; set-up: dose 3 mg/kg, route oral; conditions: plasma
Procedure, shortened: (§5)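 Male beagles dosed orally at 3 mg/kg. Cmax, Tmax, half-life and AUC were taken from plasma levels.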

[8] = Half life in Beagle dog at 3 mg/kg, po; type: ADME, organism-based, Canis lupus familiaris; set-up: dose 3 mg/kg, route oral; conditions: in vivo; procedure, shortened: as §5
[9] = Metabolic stability in Beagle dog liver microsomes assessed as half life; type: ADME, Canis lupus familiaris, Microsome; procedure, shortened: as §1
Canis familiaris [10] = species: Canis familiaris; experiment: Antiarrhythmic activity in Beagle dog prolongation of atrial effective refractory period at steady state plasma concentrations of 23 uM; type: functional, Canis lupus familiaris, Heart
Canis familiaris [11] = experiment: Antiarrhythmic activity in Beagle dog atrial/ventricular tachypacing model assessed as decrease in total atrial fibrillation at 3 mg/kg, po; type: functional, Canis lupus familiaris, Heart; set-up: scale not given: the % may be the effect or the level left
[12] = Tmax in Beagle dog at 3 mg/kg, po; type: ADME, organism-based, Canis lupus familiaris; set-up: dose 3 mg/kg, route oral; conditions: in vivo; procedure, shortened: as §5
[13] = Half life in Beagle dog at 3 mg/kg, iv; type: ADME, organism-based, Canis lupus familiaris; set-up: dose 3 mg/kg, route intravenous; conditions: in vivo; procedure, shortened: as §4
Cytochrome P450 3A4 = Cytochrome P450 3A4 (Homo sapiens, UniProt P08684); experiment: Inhibition of CYP3A4 in human liver microsomes; type: ADME, Microsome; procedure, shortened: as §2
Sequence of Cytochrome P450 3A4 (P08684 whole entry): as the sequence (P08684 whole entry) above

Canis familiaris [14] = experiment: Antiarrhythmic activity in Beagle dog atrial/ventricular tachypacing model assessed as decrease in atrial fibrillation at 3 mg/kg, po after 5 to 10 mins; type: functional, Canis lupus familiaris, Heart; set-up: scale not given: the % may be the effect or the level left
[15] = Cmax in Beagle dog at 3 mg/kg, po; type: ADME, organism-based, Canis lupus familiaris; set-up: dose 3 mg/kg, route oral; conditions: in vivo; procedure, shortened: as §5
Canis familiaris [16] = experiment: Antiarrhythmic activity in Beagle dog atrial/ventricular tachypacing model assessed as decrease in atrial fibrillation at 3 mg/kg, po; type: functional, Canis lupus familiaris, Heart; set-up: scale not given: the % may be the effect or the level left
[17] = Permeability from apical to basolateral side in human Caco-2 cells at pH 7.4; type: ADME, cell-based; conditions: Caco-2, pH 7.4, read-out: permeability
Procedure, shortened: (§6)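 Caco-2 monolayers at pH 7.4. Bidirectional transport was measured from apical to basolateral and from basolateral to apical. Apparent permeability was reported in cm/s.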

[18] = target: Voltage-dependent L-type calcium channel subunit alpha-1D (Homo sapiens, UniProt Q01668); experiment: Inhibition of Cav1.3 expressed in HEK cells by patch-clamp technique
[19] = Oral bioavailability in Beagle dog at 3 mg/kg; type: ADME, organism-based, Canis lupus familiaris; conditions: in vivo; procedure, shortened: as §5
[20] = target: Voltage-dependent L-type calcium channel subunit alpha-1C (Homo sapiens, UniProt Q13936); experiment: Inhibition of Cav1.2 expressed in HEK cells by patch-clamp technique
[21] = Permeability from basolateral to apical side in human Caco-2 cells at pH 7.4; type: ADME, cell-based; conditions: Caco-2, pH 7.4, read-out: permeability; procedure, shortened: as §6
[22] = target: Sodium channel protein type 5 subunit alpha (Homo sapiens, UniProt Q14524); experiment: Inhibition of Nav1.5 expressed in CHO cells by patch-clamp technique; type: cell-based; procedure, shortened: as §3
Canis familiaris [23] = experiment: Plasma concentration in Beagle dog at 6.3 mg/kg, iv; type: ADME, organism-based, Canis lupus familiaris; set-up: dose 6.3 mg/kg, route intravenous; conditions: in vivo
Canis familiaris [24] = experiment: Plasma concentration in Beagle dog at 1.9 mg/kg, iv; type: ADME, organism-based, Canis lupus familiaris; set-up: dose 1.9 mg/kg, route intravenous; conditions: in vivo
Canis familiaris [25] = species: Canis familiaris; experiment: Antiarrhythmic activity in Beagle dog prolongation of atrial effective refractory period at steady state plasma concentrations of 4.6 uM; type: functional, Canis lupus familiaris, Heart
[26] = AUC in Beagle dog at 3 mg/kg, iv; type: ADME, organism-based, Canis lupus familiaris; set-up: dose 3 mg/kg, route intravenous; conditions: plasma; procedure, shortened: as §4
[27] = target: Potassium voltage-gated channel subfamily A member 3 (Homo sapiens, UniProt P22001); experiment: Inhibition of Kv1.3 expressed in CHO cells by patch-clamp technique; type: cell-based; procedure, shortened: as §3
Sequence of Potassium voltage-gated channel subfamily A member 3 (P22001 whole entry): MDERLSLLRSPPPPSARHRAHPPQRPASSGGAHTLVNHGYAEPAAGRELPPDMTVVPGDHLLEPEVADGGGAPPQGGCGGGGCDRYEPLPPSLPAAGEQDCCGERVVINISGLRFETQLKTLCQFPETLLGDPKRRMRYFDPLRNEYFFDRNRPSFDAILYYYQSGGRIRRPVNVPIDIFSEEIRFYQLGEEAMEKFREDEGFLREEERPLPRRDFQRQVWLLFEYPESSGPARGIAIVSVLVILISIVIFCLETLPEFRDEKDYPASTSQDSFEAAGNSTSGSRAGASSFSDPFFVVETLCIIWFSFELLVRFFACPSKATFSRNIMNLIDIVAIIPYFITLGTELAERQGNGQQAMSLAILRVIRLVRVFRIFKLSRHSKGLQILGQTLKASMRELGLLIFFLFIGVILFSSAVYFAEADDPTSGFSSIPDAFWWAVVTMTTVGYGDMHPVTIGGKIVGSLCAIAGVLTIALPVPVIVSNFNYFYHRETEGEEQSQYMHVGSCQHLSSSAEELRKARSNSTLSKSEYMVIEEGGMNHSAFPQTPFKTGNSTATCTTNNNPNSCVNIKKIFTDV

[28] = target: T1, A-type voltage-gated potassium channel KCND3 (Homo sapiens, UniProt Q9UK17); experiment: Inhibition of Kv4.3 expressed in CHO cells by patch-clamp technique; type: cell-based; procedure, shortened: as §3
T1 sequence (Q9UK17 whole entry): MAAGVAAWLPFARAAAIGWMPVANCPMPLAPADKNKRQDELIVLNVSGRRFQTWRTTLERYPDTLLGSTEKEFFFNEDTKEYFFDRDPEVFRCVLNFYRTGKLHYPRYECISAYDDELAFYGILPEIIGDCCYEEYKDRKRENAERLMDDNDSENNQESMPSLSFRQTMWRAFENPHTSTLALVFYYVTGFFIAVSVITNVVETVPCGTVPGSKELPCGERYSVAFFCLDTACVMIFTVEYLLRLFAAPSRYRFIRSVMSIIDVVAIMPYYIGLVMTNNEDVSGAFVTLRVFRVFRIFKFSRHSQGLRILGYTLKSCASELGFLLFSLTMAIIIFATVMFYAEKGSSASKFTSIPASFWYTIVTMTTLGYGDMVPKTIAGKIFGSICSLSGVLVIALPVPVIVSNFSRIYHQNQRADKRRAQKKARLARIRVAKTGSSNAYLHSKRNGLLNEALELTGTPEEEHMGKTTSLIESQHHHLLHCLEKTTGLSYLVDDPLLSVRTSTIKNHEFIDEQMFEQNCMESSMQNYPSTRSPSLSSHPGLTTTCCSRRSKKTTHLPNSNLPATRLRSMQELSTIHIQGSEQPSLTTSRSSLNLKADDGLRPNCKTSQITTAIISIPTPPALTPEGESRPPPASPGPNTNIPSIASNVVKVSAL

[29] = Protein binding in Beagle dog plasma by equilibrium dialysis; type: ADME, cell-free, Canis lupus familiaris; conditions: read-out: PPB (converted)
Procedure, shortened: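 Tritium-labelled compound at 500 ng/mL in male beagle dog or male human plasma. Bound fraction was determined by equilibrium dialysis.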

[30] = Volume of distribution at steady state in Beagle dog at 3 mg/kg, iv; type: ADME, organism-based, Canis lupus familiaris; set-up: dose 3 mg/kg, route intravenous; conditions: in vivo, read-out: Vdss; procedure, shortened: as §4

SMILES: COc1ccc(CCN2C(=O)N(NS(C)(=O)=O)CC2c2ccc(C)c(C)c2)cc1 (configuration not stated)
- inhibition at 3 µM (CYP3A4): 77%
- IC50 [1]: 15.8 µM
- half-life [2]: 13 min
- IC50 [3]: 0.61 µM
- solubility [4]: 17 µg/mL (≈ 40.7 µM)

SMILES: COc1ccc(CCCN2C(=O)N(NS(C)(=O)=O)C[C@H]2c2ccc(OC)cc2)cc1
- inhibition at 3 µM (CYP3A4): 50%
- IC50 [1]: 14.3 µM
- half-life [2]: 12 min
- IC50 [3]: 0.56 µM
- solubility [4]: 15 µg/mL (≈ 34.6 µM)

SMILES: COc1ccc(CCN2C(=O)N(NS(=O)(=O)CC#N)C[C@@H]2c2ccc(OC)cc2)cc1
- inhibition at 3 µM (CYP3A4): 7%
- IC50 [1]: 33 µM
- half-life [2]: 21 min
- IC50 [3]: 0.23 µM
- solubility [4]: 100 µg/mL (≈ 225 µM)

The next lines start with results.

- inhibition at 3 µM (CYP3A4): 4%
- half-life [2]: 17 min
- IC50 [3]: 0.77 µM
- solubility [4]: 43 µg/mL (≈ 99.2 µM)
SMILES: CCOc1ccc(CCN2C(=O)N(NS(C)(=O)=O)C[C@@H]2c2ccc(OC)cc2)cc1

- inhibition at 3 µM (CYP3A4): 53%
- half-life [2]: 15 min
- IC50 [3]: 0.52 µM
- solubility [4]: 4 µg/mL (≈ 8.45 µM)
SMILES: COc1ccc([C@H]2CN(NS(C)(=O)=O)C(=O)N2CCc2ccc(OC(F)(F)F)cc2)cc1
- IC50 [1]: 5.6 µM

- inhibition at 3 µM (CYP3A4): 67%
- half-life [2]: 30 min
- IC50 [3]: 0.25 µM
- solubility [4]: 13 µg/mL (≈ 28.4 µM)
SMILES: COc1ccc(CCN2C(=O)N(NS(C)(=O)=O)CC2c2ccc(C(F)(F)F)cc2)cc1 (configuration not stated)
- IC50 [1]: 9.1 µM

- inhibition at 3 µM (CYP3A4): 90%
- half-life [2]: 3 min
- IC50 [3]: 0.6 µM
- solubility [4]: 23 µg/mL (≈ 46.3 µM)
SMILES: COc1ccc(CCN2C(=O)N(NS(=O)(=O)Cc3cccnc3)C[C@@H]2c2ccc(OC)cc2)cc1

- IC50 (Cytochrome P450 2D6): 180 µM
- IC50 (Cytochrome P450 2C9): 47 µM
- IC50 [5]: 2.66 µM
- inhibition at 3 µM (CYP3A4): 45%
- half-life [2]: 30 min
- clearance [6]: 23 mL/min/kg
- AUC [7]: 1990 ng·h/mL
- half-life [8]: 102 min
- half-life [9]: 11 min
- Tmax [12]: 60 min
- half-life [13]: 72 min
- IC50 (Cytochrome P450 3A4): 37 µM
- IC50 [3]: 0.48 µM
- Cmax [15]: 469 ng/mL
- Papp A→B [17]: 40 ×10⁻⁶ cm/s
- IC50 [18]: 23.4 µM
- bioavailability [19]: 82%
- Papp B→A [21]: 39 ×10⁻⁶ cm/s
- concentration (Canis familiaris [23]): 23 µM
- concentration (Canis familiaris [24]): 4.6 µM
- solubility [4]: 65 µg/mL (≈ 155 µM)
- AUC [26]: 2410 ng·h/mL
- IC50 [27]: 1.41 µM
- IC50 [28]: 3.87 µM
- fraction unbound [29]: 0.1
- Vd [30]: 2.2 L/kg
SMILES: COc1ccc(CCN2C(=O)N(NS(C)(=O)=O)C[C@H]2c2ccc(OC)cc2)cc1
- IC50 [1]: 15.1 µM
- Activity (Canis familiaris [10]): 17%
- Activity (Canis familiaris [11]): 52%
- Activity (Canis familiaris [14]): 63%
- Activity (Canis familiaris [16]): 55%
- IC50 [20]: > 30 µM
- IC50 [22]: > 30 µM
- Activity (Canis familiaris [25]): 12%
